Reference: ChEMBL document CHEMBL4400542, “Epidermal Growth Factor Receptor-Targeted Multifunctional Photosensitizers for Bladder Cancer Imaging and Photodynamic Therapy” (J Med Chem, 2019)
pIC50: −log10 of the molar value. The source made the active and inactive calls. The calls are words filed in the database; no cut-off is given here.

Experiments:
[1] = Drug accumulation in mitochondria of human T24 cells at 500 nM formulated with 2% pluronic F-127 solution after 24 hrs by mitotracker red based fluorimetry; assay type: ADME; conditions: t-24, 24 h, 0.5 µM
[2] = Drug uptake in human UM-UC-3 cells assessed as increase in gray value intensity at 500 nM after 48 hrs in absence of gleevec by Hoechst 33342 staining based fluorescence microscopy; assay type: ADME, cell-based; conditions: umuc3, 24 h, 0.5 µM, in the assay text read “24 hrs” for “48 hrs”
Summary of the method: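 Cells plated at 100k per well, grown to 80% confluency, refreshed, then incubated 24 h with PS at 500 nM with or without Gleevec 5 µM. Washed twice with PBS, Hoechst 33342 added, imaged by fluorescence microscopy; grey value normalized to cell number, triplicate groups and images.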

UMUC3 [3] = assay: Induction of oxidative stress in human UM-UC-3 cells assessed as increase in ROS production at 1 uM in presence of 1 J/cm2 light irradiation and measured at 20 min post light exposure by DCFDA-fluorescence based assay relative to control; assay type: functional
Summary of the method: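 UMUC3 cells at 10k per well; after 24 h, PS added at 1 µM for 24 h (Tween80 formulation). DCFDA 1 µM for 20 min, fluorescence read (ex 492, em 517). Then 665 nm light, 1 J total at 3.2 mW/cm2, and read again. No-DCFDA background subtracted; 0.05% H2O2 control wells.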

UMUC3 [4] = assay: Photo-activated cytotoxicity against human UM-UC-3 cells assessed as reduction in cell viability preincubated for 24 hrs followed by 1 J/cm2 light irradiation and measured after 48 hrs formulated with 1% tween 80 solution by MTT assay; assay type: functional, cell-based; conditions: UMUC3, light or radiation study
Summary of the method: (§1)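 Cells plated at 10k per well, allowed 24 h to adhere, then PS added in two-fold dilutions from 1 µM top for 24 h. Irradiated at 665 nm, 1.0 J/cm2 at 3.2 mW/cm2. Viability by MTT 48 h after PDT: about 2 h incubation, formazan dissolved in DMSO, absorbance at 570 nm.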

T-24 [5] = assay: Induction of apoptosis in human T24 cells assessed as increase in apoptotic cells at 1 uM in absence of light by Annexin V/propidium iodide-staining based flow cytometry; assay type: cell-based; conditions: t-24, 1 µM
[6] = Drug accumulation in human UM-UC-3 cells at 500 nM formulated with 2% pluronic F-127 solution after 24 hrs by CARY-fluorimetry; assay type: ADME, cell-based; conditions: umuc3, 24 h, 0.5 µM
[7] = Drug accumulation in mitochondria of human UM-UC-3 cells at 500 nM formulated with 1% tween 80 solution after 24 hrs by mitotracker red based fluorimetry; assay type: ADME; conditions: umuc3, 24 h, 0.5 µM
[8] = Drug accumulation in mitochondria of human UM-UC-3 cells at 500 nM formulated with 2% pluronic F-127 solution after 24 hrs by mitotracker red based fluorimetry; assay type: ADME; conditions: umuc3, 24 h, 0.5 µM
[9] = target: Epidermal growth factor receptor (Homo sapiens) (UniProt P00533); assay: Inhibition of EGFR autophosphorylation at Ty1068 in human UM-UC-3 cells at 100 nM followed by PDT and measured after 24 hrs by Western blot analysis; assay type: cell-based
Sequence of Epidermal growth factor receptor (Homo sapiens) (P00533 whole entry): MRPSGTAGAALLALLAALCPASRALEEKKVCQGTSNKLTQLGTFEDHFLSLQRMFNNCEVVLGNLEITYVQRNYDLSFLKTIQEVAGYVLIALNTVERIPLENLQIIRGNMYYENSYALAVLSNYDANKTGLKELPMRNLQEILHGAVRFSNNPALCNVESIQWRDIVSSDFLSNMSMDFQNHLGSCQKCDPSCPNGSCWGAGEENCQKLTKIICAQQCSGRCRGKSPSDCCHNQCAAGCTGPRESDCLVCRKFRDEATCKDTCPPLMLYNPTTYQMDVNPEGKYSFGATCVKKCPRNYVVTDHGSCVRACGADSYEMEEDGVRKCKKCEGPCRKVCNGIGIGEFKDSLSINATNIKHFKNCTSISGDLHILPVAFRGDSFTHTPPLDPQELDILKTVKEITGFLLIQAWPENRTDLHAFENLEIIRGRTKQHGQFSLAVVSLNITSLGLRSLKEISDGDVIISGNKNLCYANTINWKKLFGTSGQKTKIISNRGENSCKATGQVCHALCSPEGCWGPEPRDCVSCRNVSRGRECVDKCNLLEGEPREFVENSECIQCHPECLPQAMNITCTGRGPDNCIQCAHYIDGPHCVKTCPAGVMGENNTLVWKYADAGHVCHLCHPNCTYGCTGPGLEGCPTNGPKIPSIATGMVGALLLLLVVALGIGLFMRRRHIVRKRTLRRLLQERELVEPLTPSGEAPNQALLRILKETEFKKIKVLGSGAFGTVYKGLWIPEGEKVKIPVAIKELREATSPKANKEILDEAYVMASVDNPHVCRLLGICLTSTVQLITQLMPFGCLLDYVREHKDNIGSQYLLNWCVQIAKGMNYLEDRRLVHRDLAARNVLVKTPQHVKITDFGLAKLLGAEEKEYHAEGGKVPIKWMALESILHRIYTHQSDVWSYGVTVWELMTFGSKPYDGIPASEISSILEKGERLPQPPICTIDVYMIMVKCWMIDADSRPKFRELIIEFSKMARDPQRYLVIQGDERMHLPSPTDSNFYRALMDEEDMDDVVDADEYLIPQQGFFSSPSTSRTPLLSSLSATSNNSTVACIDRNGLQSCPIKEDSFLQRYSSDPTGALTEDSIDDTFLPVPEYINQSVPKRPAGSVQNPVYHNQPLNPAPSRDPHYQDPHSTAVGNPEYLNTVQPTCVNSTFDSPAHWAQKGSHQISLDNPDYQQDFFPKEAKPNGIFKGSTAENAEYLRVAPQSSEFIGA

[10] = target: Epidermal growth factor receptor (Homo sapiens) (UniProt P00533); assay: Inhibition of EGFR autophosphorylation at Ty1068 in human UM-UC-3 cells at 1 uM followed by PDT and measured after 24 hrs by Western blot analysis; assay type: cell-based
[11] = Drug accumulation in human UM-UC-3 cells at 500 nM formulated with 1% tween 80 solution after 24 hrs by CARY-fluorimetry; assay type: ADME, cell-based; conditions: umuc3, 24 h, 0.5 µM
[12] = Stability at -20 degC for 2 months; assay type: physicochemical; conditions: 1461 h
Summary of the method: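 Formulated PS stored at -4 °C or -20 °C for two months; checked for precipitation and pH change.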

[13] = Drug uptake in human T24 cells assessed as increase in gray value intensity at 1 uM pretreated for 24 hrs followed by compound washout and measured after 4 hrs by Hoechst 33342 staining based fluorescence microscopy; assay type: ADME, cell-based; conditions: t-24, 4 h
Summary of the method: (§2)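 Cells pre-incubated 24 h with free erlotinib before PS addition. Legend describes PS at 1 uM or erlotinib at 3 uM for 4 h, then three warm PBS washes. Imaged by fluorescence microscopy; grey value per field normalized to cell count, triplicate wells, each imaged in triplicate.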

[14] = Induction of singlet oxygen generation in deaerated toluene at 670 nm assessed as rate of singlet decay by femtosecond transient absorption spectroscopy; assay type: functional
[15] = Drug accumulation in lysosomes of human UM-UC-3 cells at 500 nM formulated with 1% tween 80 solution after 24 hrs by lysosphere green based fluorimetry; assay type: ADME, subcellular, Lysosome; conditions: umuc3, 24 h, 0.5 µM
[16] = Drug accumulation in human T24 cells at 500 nM formulated with 1% tween 80 solution after 24 hrs by CARY-fluorimetry; assay type: ADME, cell-based; conditions: t-24, 24 h, 0.5 µM
[17] = Stability at -4 degC for 2 months; assay type: physicochemical; conditions: 1461 h
Summary of the method: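 Photosensitizer formulations in Tween80 or Pluronic F-127 were stored at -4 °C, alongside a -20 °C set, for two months. Stability was judged by visible precipitation and change in pH.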

[18] = Drug accumulation in mitochondria of human T24 cells at 500 nM formulated with 1% tween 80 solution after 24 hrs by mitotracker red based fluorimetry; assay type: ADME; conditions: t-24, 24 h, 0.5 µM
[19] = Drug accumulation in lysosomes of human T24 cells at 500 nM formulated with 2% pluronic F-127 solution after 24 hrs by lysosphere green based fluorimetry; assay type: ADME, subcellular, Lysosome; conditions: t-24, 24 h, 0.5 µM
UMUC3 [20] = assay: Photo-activated cytotoxicity against human UM-UC-3 cells assessed as reduction in cell viability preincubated for 24 hrs followed by 1 J/cm2 light irradiation and measured after 48 hrs formulated with 2% pluronic F-127 solution by MTT assay; assay type: functional, cell-based; conditions: UMUC3, light or radiation study; summary of the method: as §1
UMUC3 [21] = assay: Induction of apoptosis in human UM-UC-3 cells assessed as increase in apoptotic cells at 1 uM in absence of light by Annexin V/propidium iodide-staining based flow cytometry; assay type: cell-based; conditions: umuc3, 1 µM
T-24 [22] = assay: Photo-activated cytotoxicity against human T24 cells assessed as reduction in cell viability preincubated for 24 hrs followed by 1 J/cm2 light irradiation and measured after 48 hrs formulated with 2% pluronic F-127 solution by MTT assay; assay type: functional, cell-based; conditions: T-24, light or radiation study; summary of the method: as §1
[23] = Drug accumulation in human T24 cells at 500 nM formulated with 2% pluronic F-127 solution after 24 hrs by CARY-fluorimetry; assay type: ADME, cell-based; conditions: t-24, 24 h, 0.5 µM
[24] = Drug accumulation in lysosomes of human UM-UC-3 cells at 500 nM formulated with 2% pluronic F-127 solution after 24 hrs by lysosphere green based fluorimetry; assay type: ADME, subcellular, Lysosome; conditions: umuc3, 24 h, 0.5 µM
[25] = Drug uptake in human UM-UC-3 cells assessed as increase in gray value intensity at 1 uM pretreated for 24 hrs followed by compound washout and measured after 4 hrs by Hoechst 33342 staining based fluorescence microscopy; assay type: ADME, cell-based; conditions: umuc3, 4 h; summary of the method: as §2
T-24 [26] = assay: Photo-activated cytotoxicity against human T24 cells assessed as reduction in cell viability preincubated for 24 hrs followed by 1 J/cm2 light irradiation and measured after 48 hrs formulated with 1% tween 80 solution by MTT assay; assay type: functional, cell-based; conditions: T-24, light or radiation study; summary of the method: as §1
[27] = Induction of singlet oxygen generation in deaerated toluene at 670 nm assessed as singlet decay life time by femtosecond transient absorption spectroscopy; assay type: functional
[28] = Drug accumulation in lysosomes of human T24 cells at 500 nM formulated with 1% tween 80 solution after 24 hrs by lysosphere green based fluorimetry; assay type: ADME, subcellular, Lysosome; conditions: t-24, 24 h, 0.5 µM

Row | SMILES | Drug uptake [1] | Drug uptake [2] | fold change (FC) (UMUC3 [3]) | pIC50 (UMUC3 [4]) | Activity (T-24 [5]) | Drug uptake [6] | Drug uptake [7] | Drug uptake [8] | inhibition [9] | inhibition [10] | Drug uptake [11] | Stability [12] | Drug uptake [13] | K [14] | Drug uptake [15] | Drug uptake [16] | Stability [17] | Drug uptake [18] | Drug uptake [19] | pIC50 (UMUC3 [20]) | other results
1 | CCC1=C(C)c2cc3[nH]c(cc4nc(c5c6[nH]c(cc1n2)c(C)c6C(=O)C5)[C@@H](CCC(=O)NCc1cccc(I)c1)[C@@H]4C)c(C)c3C(C)OCc1cccc(C#Cc2cccc(Nc3ncnc4cc(OCCOC)c(OCCOC)cc34)c2)c1 (stereo partly specified) | Active | Not Active | 0.9 | 6.22 | Non-Toxic | Active | Active | Active | Active | Active | Active | Stable | Active | 1.2 ×10¹⁰ /s | Active | Active | Stable | Active | Active | 6.49 | Activity (UMUC3 [21]): Non-Toxic; pIC50 (T-24 [22]): 5.90; Drug uptake [23]: Active; Drug uptake [24]: Active; Drug uptake [25]: Not Active; pIC50 (T-24 [26]): 5.99; Time [27]: 83 pS; Drug uptake [28]: Active
2 | CCC1=C(C)c2cc3[nH]c(cc4nc(c5c6[nH]c(cc1n2)c(C)c6C(=O)C5)[C@@H](CCC(=O)OC)[C@@H]4C)c(C)c3C(C)OCc1cccc(I)c1 (stereo partly specified) | Active | Active | 2.5 | 7.02 | Non-Toxic | Active | Active | Active | Active | inactive | Active | Stable | Active | 1 ×10⁹ /s | Active | Active | Stable | Active | Active | 6.70 | Activity (UMUC3 [21]): Non-Toxic; pIC50 (T-24 [22]): 6.75; Drug uptake [23]: Active; Drug uptake [24]: Active; Drug uptake [25]: Active; pIC50 (T-24 [26]): 7.13; Time [27]: 1 nanoseconds; Drug uptake [28]: Active
